Assay results of several laboratories.
Compare with care: the assays were run in different laboratories.
Target: Tyrosine-protein kinase Lck (LCK, Homo sapiens, UniProt P06239)

Compound	test	setting	measurement	value
C#Cc1cnc(Nc2ccc(CO)cc2)nc1Nc1ccccc1C(=O)NC	enzyme activity, inhibitor	1 µM	remaining activity	2.4%
C[C@H]1CC[C@H](n2c3cnccc3c3cnc(Nc4ccc5c(n4)CCN(C(=O)CO)C5)nc32)CC1	binding, competition with immobilised ligand	1 µM	remaining binding	49%
C#Cc1cc(-c2cc(Nc3nc(N[C@@H](C)c4ccc(F)cn4)ncc3Cl)n[nH]2)ccc1C=O	enzyme activity, inhibitor	0.2 µM	inhibition	78.9%
CN1CCN(C(=O)c2ccc(NC(=O)Nc3ccc(N(C)c4ccnc(Nc5ccc(CS(C)(=O)=O)cc5)n4)cc3)cc2)CC1	binding, competition with immobilised ligand	1 µM	remaining binding	85%
CC#CC(=O)N1CCC[C@H]1c1nc(-c2ccc(C(=O)Nc3ccccn3)cc2)c2c(N)nccn12	enzyme activity, inhibitor	1 µM	inhibition	10%
CCCCC(=O)Nc1ccc(-c2ccc3ncn(CCC)c(=O)c3c2)cn1	binding, competition with immobilised ligand	0.5 µM	remaining binding	100%
CNC(=O)c1ccccc1Nc1nc(Nc2ccc(CO)nc2)ncc1Cl	enzyme activity, inhibitor	1 µM	remaining activity	3.38%
C1=C/COCc2cc(ccc2OCCN2CCCC2)Nc2nccc(n2)-c2cccc(c2)COC/1	binding	0.1 µM	remaining binding	53%
C#Cc1cnc(Nc2ccc(CO)nc2)nc1Nc1ccccc1S(C)(=O)=NC#N (stereo not shown)	enzyme activity, inhibitor	1 µM	remaining activity	12.7%
C=CC(=O)N1CCC[C@@H](n2nc(-c3ccc(Oc4ccccc4)cc3)c3c(N)ncnc32)C1	enzyme activity, inhibitor	1 µM	inhibition	99%
